In ChEMBL document CHEMBL3244233, “Synthesis and biological activities of some N6- and N9-carbamoyladenines and related ribonucleosides” (1977):
Calls of active or inactive are those of the source. No cut-off for these calls is given here.

Assays:
Type in all cases: functional
[1] = Growth inhibition of human RPMI6410 cells assessed as viable cells at 10^-4 M after 72 hrs relative to control; details: RPMI 6410, 72 h, read-out: Activity
Summary of the method: (§1)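 Nc 37 cells come from a normal human buffy coat, RPMI 6410 from the buffy coat of a myeloblastic leukemia patient, and L1210 is mouse leukemia. Cells were grown in RPMI 1640 with 10% fetal calf serum and exposed to compound at 10^-4 M in medium containing 0.5% Me2SO for 72 h. Viable cell number is expressed as percent of 0.5% Me2SO controls and scored as ++ 30-60%, + 60-80%, ± 80-90%, NA 90-110%.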

L1210 [2] = experiment: Growth inhibition of mouse L1210 cells assessed as viable cells at 10^-4 M after 72 hrs relative to control; details: L1210, 72 h, read-out: Activity; summary of the method: as §1
[3] = Growth inhibition of human Nc37 cells assessed as viable cells at 10^-4 M after 72 hrs relative to control; details: NC-37, 72 h, read-out: Activity; summary of the method: as §1
L1210 [4] = experiment: Antitumor activity against mouse L1210 cells allografted in mouse assessed as increase in life span of host
L1210 [5] = experiment: Growth inhibition of mouse L1210 cells at 10^-4 M after 72 hrs relative to control; details: L1210, 72 h, read-out: GI; summary of the method: as §1
[6] = Growth inhibition of human Nc37 cells assessed as viable cells at 10^-5 M after 72 hrs relative to control; details: NC-37, 72 h, read-out: Activity
[7] = Growth inhibition of human RPMI6410 cells assessed as viable cells at 10^-5 M after 72 hrs relative to control; details: RPMI 6410, 72 h, read-out: Activity
L1210 [8] = experiment: Growth inhibition of mouse L1210 cells assessed as viable cells at 10^-5 M after 72 hrs relative to control; details: L1210, 72 h, read-out: Activity

Row | SMILES | viability at 100 µM [1] [%] | viability at 100 µM (L1210 [2]) [%] | viability at 100 µM [3] [%] | Activity (L1210 [4]) | inhibition of growth at 100 µM (L1210 [5]) [%] | viability at 10 µM [6] [%] | viability at 10 µM [7] [%] | viability at 10 µM (L1210 [8]) [%]
1 | Nc1ncnc2c1ncn2C(=O)Nc1ccccc1F | 60 | 60 | 90 | – | – | – | – | –
2 | CC(=O)OC[C@H]1O[C@@H](n2cnc3c(NC(=O)Nc4ccccc4Cl)ncnc32)[C@H](OC(C)=O)[C@@H]1OC(C)=O | 30 | > 30 | 30 | – | – | – | – | –
3 | CCCCNC(=S)Nc1ncnc2[nH]cnc12 | 60 | 30 | 30 | – | – | – | – | –
4 | CCCC(=O)n1cnc2c(N)ncnc21 | 60 | 60 | 90 | – | – | – | – | –
5 | O=C(NCCc1ccccc1Cl)Nc1ncnc2c1ncn2[C@@H]1O[C@H](CO)[C@@H](O)[C@H]1O | – | – | 60 | – | – | – | – | –
6 | CCOC(=O)CNC(=O)n1cnc2c(N)ncnc21 | 60 | 30 | 60 | – | – | – | – | –
7 | CC(C)(C)NC(=O)n1cnc2c(NC(=O)Nc3ccccc3F)ncnc21 | 60 | > 30 | 60 | – | – | – | – | –
8 | O=C(Nc1ccc(Cl)cc1)Nc1ncnc2c1ncn2[C@@H]1O[C@H](CO)[C@@H](O)[C@H]1O | 30 | > 30 | 30 | inactive | – | – | – | –
9 | CNc1ncnc2c1ncn2C(=O)NC(C)(C)C | 60 | 60 | 60 | – | – | – | – | –
10 | CC(OCc1ccccc1)C(NC(=O)n1cnc2c(N)ncnc21)C(=O)OCc1ccccc1 (stereo unspecified) | 60 | > 30 | 60 | – | ≥ 70 | – | – | –
11 | COc1ccc(NC(=O)Nc2ncnc3c2ncn3C(=O)NC(C)(C)C)cc1 | 80 | 80 | 90 | – | – | – | – | –
12 | CC(C)(C)NC(=O)n1cnc2c(N)ncnc21 | 60 | > 30 | 60 | – | ≥ 70 | – | – | –
13 | Cc1ccc(NC(=O)Nc2[nH]cnc3ncnc2-3)cc1 | 60 | > 30 | 90 | – | – | – | – | –
14 | CC(=O)OC[C@H]1O[C@@H](n2cnc3c(NC(=O)Nc4ccc(Cl)cc4)ncnc32)[C@H](OC(C)=O)[C@@H]1OC(C)=O | 30 | > 30 | 30 | – | – | – | – | –
15 | CNC(=S)n1cnc2c(N)ncnc21 | – | – | – | inactive | ≥ 70 | 30 | 30 | > 30
16 | CC(=O)n1cnc2c(N)ncnc21 | 90 | 30 | 90 | – | – | – | – | –
17 | O=C(Nc1ccc(Br)cc1)Nc1ncnc2c1ncn2C(=O)Nc1ccc(Br)cc1 | – | – | 60 | – | – | – | – | –
18 | CCCCCCCC(=O)n1cnc2c(N)ncnc21 | 60 | 30 | 60 | – | – | – | – | –
19 | C=CCNC(=O)n1cnc2c(N)ncnc21 | 60 | > 30 | 30 | – | ≥ 70 | – | – | –
20 | O=C(Nc1ccccc1)Nc1ncnc2[nH]cnc12 | 80 | 60 | 60 | – | – | – | – | –
21 | CN(C(=O)Nc1ccccc1)c1ncnc2c1ncn2C(=O)Nc1ccccc1 | 60 | 30 | 90 | – | – | – | – | –
22 | CCCCNC(=O)n1cnc2c(N)ncnc21 | 30 | > 30 | 30 | – | ≥ 70 | – | – | –
23 | CCOC(=O)CNC(=O)N(C)c1ncnc2c1ncn2C(=O)NCC(=O)OCC | 90 | 60 | 90 | – | – | – | – | –
24 | CCCCNC(=S)n1cnc2c(N)ncnc21 | 60 | 60 | 60 | – | – | – | – | –
25 | CC(C)C(NC(=O)n1cnc2c(N)ncnc21)C(=O)OCc1ccccc1 (stereo unspecified) | 30 | 30 | 60 | – | – | – | – | –
26 | CCOC(=O)n1cnc2c(NC)ncnc21 | 30 | 90 | 30 | – | – | – | – | –
